From PubChem BioAssay
The list is not random: actives were taken first. Their share in the collection is about 2.9%.
OX1R antag-1 = OX1R (HCRTR1) antagonists, primary screen, fluorescence, CHO/OX1R cells, Fluo-8 calcium, orexin A. 330,000 compounds, 0.43% hits. Orexin/Hypocretin receptor type 1 (Homo sapiens), O43613. Fluo-8 calcium fluorescence. inhibition, % at 5 µM;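 active = inhibition above its plate's threshold, mean inhibition of all tested compounds on the plate plus 3 SD, cut at about 37% in these data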;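 also: 0% = orexin A challenge wells and 100% = SB-334867-A antagonist wells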
Target sequence (O43613 whole entry, looked up): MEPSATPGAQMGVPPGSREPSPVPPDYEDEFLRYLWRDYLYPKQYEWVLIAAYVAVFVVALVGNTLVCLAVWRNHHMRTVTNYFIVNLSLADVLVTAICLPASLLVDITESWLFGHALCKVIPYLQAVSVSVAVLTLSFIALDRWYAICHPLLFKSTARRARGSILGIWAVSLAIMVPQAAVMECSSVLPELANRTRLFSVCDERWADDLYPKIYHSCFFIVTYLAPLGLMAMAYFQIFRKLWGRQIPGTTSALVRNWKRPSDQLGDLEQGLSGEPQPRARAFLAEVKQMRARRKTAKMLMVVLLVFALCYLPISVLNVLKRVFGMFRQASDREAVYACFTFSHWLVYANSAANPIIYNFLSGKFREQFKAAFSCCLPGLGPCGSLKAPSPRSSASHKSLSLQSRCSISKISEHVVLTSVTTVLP
CHO-K1 Ca antag = M1 antagonist counterscreen hit in parental CHO-K1 cells; 360,000 compounds, 0.6% hits; ATP-induced calcium, Fluo-8 fluorescence; inhibition, % at 3 µM;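 active = inhibition above a per-plate cutoff, the plate's mean sample inhibition plus 3 SD, cut at about 24% in these data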;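 also: 0% = DMSO plus EC80 ATP and 100% = DMSO alone without ATP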
OX1R antag-2 = antagonists of human orexin 1 receptor (OX1R). Orexin/Hypocretin receptor type 1 (Homo sapiens), O43613. OX1R-expressing cells, FRET antagonist read-out. 330,000 compounds, 1.8% hits. inhibition, % at 6.6 µM; in the data active = inhibition mostly above about 38%, no sharp cut-off; inactive = mostly below about 40%;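 also: 0% = agonist challenge alone and 100% = reference antagonist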
CHO parental Ca = ATP-evoked calcium signal inhibitors, parental CHO, primary screen, counter-screen for OX1R antagonist project, cell-based, fluorescence, Fluo-8 calcium dye | parental CHO-K1, ATP-induced calcium, Fluo-8 fluorescence | inhibition, % at 5.6 µM | 330,000 compounds, 0.63% hits | AID 463079, 2010;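 active = inhibition above that plate's mean sample inhibition plus 3 SD, cut at about 26% in these data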;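 also: 0% = ATP-challenged DMSO wells and 100% = DMSO wells without ATP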
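Assay system: parental CHO cells; Read-out basis: percent inhibition of ATP-evoked calcium rise, normalized to controls; Benchmarks: ATP and no-ATP DMSO wells; Compound dosing: single nominal dose of 5.6 µM per compound; Signal: Fluo-8 calcium dye fluorescence; Also added: ATP as calcium-mobilizing challenge; Repeats: singlicate.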
M1 PAM parental = nonselective calcium activators in parental CHO-K1 cells, primary screen, counter-screen for M1 PAM project, cell-based, Fluo-8 calcium fluorescence, full deck, 1536-well; ATP EC20; 0% at ATP EC20, 100% at ATP max; activation, % at 3 µM; 360,000 compounds, 0.02% hits;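 active = activation above the run cutoff, the mean activation of all test compounds plus 3 SD, cut at about 40% in these data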;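 also: peak over basal fluorescence ratio in a 140 s read after ATP addition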
M1 ag parental = counter-screen for M1 agonists: effect in parental CHO-K1 cells. Fluo-8 calcium fluorescence; scaled to maximal ATP response, vehicle zero. activation, % at 3 µM. 360,000 compounds, 0.48% hits; in the data active = activation above about 15%;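 also: untransfected CHO-K1 host cells lacking M1 receptor as counterscreen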
OX1R Ca confirm = OX1R (HCRTR1) antagonists, confirmation, fluorescence, CHO/OX1R cells, Fluo-8 calcium, orexin A. shares compounds with OX1R antag-1. orexin A calcium Fluo-8 fluorescence. inhibition, % at 5 µM. 1,100 compounds, 38% hits. AID 492963, 2010; in the data active = inhibition above about 29%;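 also: 0% = agonist challenge alone and 100% = reference antagonist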
CHO Ca counter = ATP-evoked calcium inhibition in parental CHO, counter-screen for OX1R antagonist project, cell-based, fluorescence, CHO-K1, triplicate; shares compounds with OX1R antag-1; ATP-induced calcium, Fluo-8 fluorescence; inhibition, % at 5.6 µM; 1,100 compounds, 9.3% hits; AID 492965, 2010;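 active = inhibition above a per-plate limit, the mean inhibition of that plate's test compounds plus 3 SD, cut at about 25% in these data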;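 also: 0% = ATP challenge with DMSO and 100% = DMSO without ATP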
* = called active by the depositor; · = no result shown.

SMILES | OX1R antag-1 | CHO-K1 Ca antag | OX1R antag-2 | CHO parental Ca | M1 PAM parental | M1 ag parental | OX1R Ca confirm | CHO Ca counter
CCOC(=O)/C(=C\C=C1/Sc2ccccc2N1CC)C(C)=O | 42 | 18 | 43 | 34 | -2 | 38* | 34* | 35*
COc1cc(/C=C(\C#N)c2nc3ccccc3o2)ccc1O | 34 | 30* | 17 | 23 | -21 | 45* | 56* | 56*
CC(=O)Nc1ccc(/C(C)=N/Nc2nc(Nc3cccc4ccccc34)nc(N3CCOCC3)n2)cc1 | 40* | 10 | 24 | 11 | 11 | 12 | 1 | -6
O=C(Nc1csc([N+](=O)[O-])c1)Nc1ccccc1Cl | 35 | 27* | 44 | 3 | -10 | 16* | 1 | 42*
COc1ccccc1C(=O)NCc1ccccn1 | -16 | -3 | 14 | -8 | 0 | 0 | · | ·
O=C(Oc1ccc(Cl)c2cccnc12)N1CCCCC1 | 90* | -20 | 26 | -5 | 5 | 0 | -15 | -4
COc1cc2sc3cc(NCC[C@@H]4CCCN4C)ccc3c(=O)c2cc1OC | -2 | 15 | 23 | -17 | -25 | -1 | · | ·
Cc1csc(SCC(=O)NC2CCS(=O)(=O)C2)n1 (stereo not drawn) | -10 | -13 | 7 | -7 | 4 | 1 | · | ·
CCc1noc(C)c1C(=O)Oc1ccc(N(C)S(=O)(=O)c2ccc(C)cc2)cc1 | 55* | -14 | 9 | 8 | 13 | 5 | 5 | 5
Cc1ccc(NC(=O)C2=C(c3ccccc3)S(=O)(=O)CCS2(=O)=O)cc1 | 35 | 3 | 25 | 22 | 25 | 1 | 43* | 22
Brc1ccccc1-n1nnc(-c2nccs2)n1 | 45 | -9 | 22 | -12 | 18 | 0 | 7 | -8
CC[n+]1ccccc1/C=C1\Sc2ccc(C)cc2N1C | -11 | -15 | 18 | -5 | 7 | 0 | · | ·
COc1ccccc1CN1C[C@@H]2C[C@@H](c3cccc(C)n3)N3CCC[C@@]23C1=O | -34 | 3 | 13 | -34 | 17 | 0 | · | ·
CC1(C)Cc2c(cnn2-c2cccc(F)c2)C(NC(=O)C2CCOCC2)C1 (stereo not drawn) | -5 | -7 | 10 | -12 | 14 | 0 | · | ·
O=C(O/N=C1\CCS(=O)(=O)c2sccc21)c1c(F)cccc1F | 44* | -18 | 13 | -17 | 12 | 0 | 17 | 9
Cc1ccn2c(NCc3ccccc3)c(-c3cccc(SC4CCCCC4)c3)nc2c1 | 56 | -20 | 32 | 15 | 8 | 0 | 18 | -4
CNc1ccc(Oc2c(F)c(F)nc(F)c2F)cc1 | 29 | -4 | 7 | 5 | 5 | -1 | -5 | 4
CCOc1ccc(S(=O)(=O)n2cnc3cc(C)c(C)cc32)cc1 | 60* | 21 | 22 | 1 | 0 | 7 | -1 | 59*
Cc1ccsc1C(=O)N1CCCC(N(C)Cc2ccccc2)C1 (stereo not drawn) | 38 | 0 | 4 | -4 | 7 | 0 | -5 | -4
CCOC(=O)c1sc(NC(=O)c2ccc(Cl)s2)cc1C | -24 | 6 | 21 | -10 | -4 | 0 | · | ·
CN(Cc1c(C(=O)N/N=C/c2cccc(Cl)c2)nnn1-c1nonc1N)c1ccccc1 | 38 | -14 | 47 | -5 | 13 | 3 | 10 | -7
O=C(Nc1ccc2c(c1)OCCO2)C1c2ccccc2OCC(=O)N1Cc1cccnc1 (stereo not drawn) | · | -29 | · | · | 27 | 2 | · | ·
CC1(C)C(=O)C=C(N2CCCCC2)c2ccccc21 | · | -2 | · | · | 2 | 0 | · | ·
COc1ccccc1C(=O)NN=C1CCN(Cc2ccccc2)CC1 | -5 | -16 | 28 | -2 | 21 | 1 | · | ·
CN(C)CCCNc1cc(C(C)(C)C)nc2c(-c3ccc(Cl)cc3)cnn12 | 31 | 3 | 9 | 13 | -12 | 0 | 25 | -3
SMILES | OX1R antag-1 | CHO-K1 Ca antag | OX1R antag-2 | CHO parental Ca | M1 PAM parental | M1 ag parental | OX1R Ca confirm | CHO Ca counter
Cc1ccc(NC(=O)COC(=O)c2cccc(C)c2[N+](=O)[O-])cc1S(=O)(=O)N1CCCCC1 | 44* | 3 | 4 | 21 | -2 | 9 | 14 | 9
Cc1cccc(NC(=O)CCCn2cc([N+](=O)[O-])cn2)n1 | -9 | -14 | 14 | 7 | 17 | 1 | · | ·
CN(C)CC#Cc1cccc(-c2nc(C(=O)O)cc3c2[C@@H](CCO)N(S(=O)C(C)(C)C)C3)c1 (stereo partly drawn) | · | -13 | · | · | 1 | 0 | · | ·
COc1ccc(C2c3[nH]c4ccccc4c3CCN2CCCn2cccn2)c(F)c1 (stereo not drawn) | -17 | -11 | 12 | 1 | -10 | 1 | · | ·
CN1CCN(NC(=O)c2ccc(S(=O)(=O)N3CC4(C)CC3CC(C)(C)C4)cc2)CC1 (stereo not drawn) | 1 | -7 | 18 | 4 | 2 | 0 | · | ·
CC(C)(C)c1ccc(-c2cc(-c3ccccc3O)[nH]n2)cc1 | -19 | 13 | 17 | 2 | -18 | 0 | · | ·
Cc1noc(C)c1COc1ccc(C(=O)OCC(=O)N2c3ccccc3NC(=O)C2(C)C)cc1 | 29 | 6 | 16 | -13 | 5 | 8 | 47* | 5
CC(Oc1ccc2c3c(c(=O)oc2c1)CCCC3)C(=O)NCc1ccccn1 (stereo not drawn) | 54* | -8 | 20 | -26 | -4 | 2 | -11 | -14
NC1=NC[C@H](Cc2ccc(O)cc2)N1CCCCC1CCCCC1 | -7 | -10 | 23 | -6 | -4 | 0 | · | ·
O=C(CN(Cc1ccc(Cl)cc1)C(=O)CNS(=O)(=O)c1ccc(F)cc1)NCC1CCCO1 (stereo not drawn) | -20 | -7 | 34 | -12 | 9 | 0 | · | ·
Cc1nnc(SCc2nc3ccccc3[nH]2)s1 | -2 | -10 | -7 | -5 | 14 | 0 | · | ·
Cc1ccc(C)c(NS(=O)(=O)c2cc(C(=O)Nc3cccc(N(C)S(C)(=O)=O)c3)ccc2C)c1 | 65* | -8 | 34 | 16 | -7 | 3 | 36* | -8
O=C1c2ccccc2C(=O)N1Cc1ccco1 | -7 | -6 | 12 | -7 | 10 | 0 | · | ·
Cc1ccc(Nc2nc3ccccc3nc2Nc2c(C)n(C)n(-c3ccccc3)c2=O)cc1 | 57* | 1 | 14 | -3 | 12 | 0 | 3 | 4
Cc1ccc(C(C#N)c2ccc(C(=O)c3ccc(F)cc3)cc2)cc1 (stereo not drawn) | 33 | 1 | 43 | 29 | 1 | 1 | 1 | 9
